We go through 22 compounds from ChEMBL document CHEMBL4350962, “Expanding the Chemical Space of Withaferin A by Incorporating Silicon To Improve Its Clinical Potential on Human Ovarian Carcinoma Cells” (J Med Chem, 2019).

In one data set the test system is ARPE-19. The experiment in a line: Cytotoxicity against human ARPE19 cells measured after 96 hrs by MTT assay. In kind it is cell-based. Conditions: ARPE-19, 96 h. The essentials:
(§1)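 Cells kept in DMEM or RPMI 1640 with 10% FBS and 5% penicillin-streptomycin at 37 °C, 5% CO2, seeded at 1 x 10⁴ cells/mL and left 24 h to adhere. Compounds or vehicle added over a concentration range for 96 h, then MTT 4 h; formazan dissolved in DMSO, absorbance read at 540 nm relative to control. IC50 given as mean ± SD of three independent experiments in duplicate.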
Background: Formazan colour is commonly taken as a measure of viable cells.

Data set [1] is described as follows: Selectivity index, ratio of IC50 for human ARPE19 cells to IC50 for cisplatin-resistant human A2780/CP70 cells. Conditions: ARPE19 cells versus cisplatin-resistant A2780/CP70 cells, read-out: Ratio IC50. In kind it is toxicity.
A short description of data set [2]: Antiproliferative activity against cisplatin-resistant human A2780/CP70 cells measured after 96 hrs by MTT assay. In kind it is functional. Conditions: A2780/CP70, 96 h. The essentials: as §1
The subject of another data set is A2780. Nature of the data set: Antiproliferative activity against cisplatin-sensitive human A2780 cells measured after 96 hrs by MTT assay. Conditions: A2780, 96 h. In kind it is functional, cell-based. The gist of the method:
as §1

A short description of data set [3]: Selectivity index, ratio of IC50 for human ARPE19 cells to IC50 for cisplatin-sensitive human A2780 cells. In kind it is toxicity. Conditions: ARPE19 cells versus cisplatin-sensitive A2780 cells, read-out: Ratio IC50.

Take `CC[Si](CC)(CC)OCC1=C(C)C[C@H]([C@@H](C)[C@H]2CC[C@H]3[C@@H]4C[C@H]5O[C@]56[C@@H](O)C=CC(=O)[C@]6(C)[C@H]4CC[C@]23C)OC1=O`: the IC50 in the data set on ARPE-19 was 30 nM; in data set [2] it was 12.8 nM; with A2780, more than 100 nM. Besides, the selectivity ratio in data set [1] was found to be 2.3.

For `CC1=C(CO[Si](C)(C)C(C)C)C(=O)O[C@@H]([C@@H](C)[C@H]2CC[C@H]3[C@@H]4C[C@H]5O[C@]56C(=O)C=CC(=O)[C@]6(C)[C@H]4CC[C@]23C)C1`, the IC50 stood at 2140 nM in the data set with ARPE-19, 34 nM in data set [2] and 43 nM in the data set with A2780. Moreover, the selectivity ratio in data set [1] was determined as 62.9; in data set [3], 49.8.

In the case of `CC1=C(CO[Si](C)(C)C(C)C)C(=O)O[C@@H]([C@@H](C)[C@H]2CC[C@H]3[C@@H]4C[C@H]5O[C@]56[C@@H](O)C=CC(=O)[C@]6(C)[C@H]4CC[C@]23C)C1`, the IC50 with ARPE-19 came out at 6500 nM; in data set [2] it was 35 nM; in the data set with A2780, 34 nM. In addition, the selectivity ratio in data set [1] is 186; in data set [3] it was 191.

`CC1=C(CO)C(=O)O[C@@H]([C@@H](C)[C@H]2CC[C@H]3[C@@H]4C[C@H]5O[C@]56[C@@H](O)C=CC(=O)[C@]6(C)[C@H]4CC[C@]23C)C1` [WITHAFERIN A]: the IC50 with ARPE-19 amounted to 37 nM; in data set [2], 32 nM; with A2780, 32.7 nM. The selectivity ratio came out at 1.2 in data set [1] and 1.1 in data set [3].

As to `CCCC[Si](CCCC)(CCCC)OCC1=C(C)C[C@H]([C@@H](C)[C@H]2CC[C@H]3[C@@H]4C[C@H]5O[C@]56C(=O)C=CC(=O)[C@]6(C)[C@H]4CC[C@]23C)OC1=O`, the half-inhibitory concentration (IC50) in the data set on ARPE-19 is 617 nM; in data set [2], more than 100 nM; in the data set with A2780, 53 nM. The selectivity ratio in data set [3] was found to be 11.6.

Consider `CC1=C(CO[Si](c2ccccc2)(c2ccccc2)C(C)(C)C)C(=O)O[C@@H]([C@@H](C)[C@H]2CC[C@H]3[C@@H]4C[C@H]5O[C@]56[C@@H](O)C=CC(=O)[C@]6(C)[C@H]4CC[C@]23C)C1`, for which the results for the IC50 (in the data set on ARPE-19; in data set [2]; in the data set with A2780) were 2300 nM, 29 nM and 46 nM, respectively. Moreover, the results for the selectivity ratio in data set [1] and in data set [3] were 79.1 and 49.9, respectively.

As to `CC1=C(CO[Si](C)(C)C)C(=O)O[C@@H]([C@@H](C)[C@H]2CC[C@H]3[C@@H]4C[C@H]5O[C@]56C(=O)C=CC(=O)[C@]6(C)[C@H]4CC[C@]23C)C1`, the IC50 was 820 nM in the data set with ARPE-19, 68.8 nM in data set [2] and 41 nM with A2780. Besides, the results for the selectivity ratio in data set [1] and in data set [3] were 11.9 and 20, respectively.

Take `C=C[Si](C)(C)OCC1=C(C)C[C@H]([C@@H](C)[C@H]2CC[C@H]3[C@@H]4C[C@H]5O[C@]56[C@@H](O)C=CC(=O)[C@]6(C)[C@H]4CC[C@]23C)OC1=O`: the IC50 was 86 nM with ARPE-19, 31 nM in data set [2] and 27 nM with A2780. The selectivity ratio in data set [1] is 2.8; in data set [3], 3.2.

With `CC1=C(CO[Si](C(C)C)(C(C)C)C(C)C)C(=O)O[C@@H]([C@@H](C)[C@H]2CC[C@H]3[C@@H]4C[C@H]5O[C@]56C(=O)C=CC(=O)[C@]6(C)[C@H]4CC[C@]23C)C1`, the IC50 in the data set on ARPE-19 is 37.5 nM; in data set [2], 35 nM; in the data set with A2780 it was 35 nM. Further, the selectivity ratio in data set [1] and in data set [3] was 1.1 in each case.

Consider `CC1=C(CO[Si](C(C)C)(C(C)C)C(C)C)C(=O)O[C@@H]([C@@H](C)[C@H]2CC[C@H]3[C@@H]4C[C@H]5O[C@]56[C@@H](O)C=CC(=O)[C@]6(C)[C@H]4CC[C@]23C)C1`, for which the IC50 in the data set on ARPE-19 is 62 nM; in data set [2] it was 62 nM; with A2780, 30 nM. Further, the selectivity ratio is 1 in data set [1] and 2.1 in data set [3].

`C=C[Si](C)(C)OCC1=C(C)C[C@H]([C@@H](C)[C@H]2CC[C@H]3[C@@H]4C[C@H]5O[C@]56[C@@H](O[Si](C)(C)C=C)C=CC(=O)[C@]6(C)[C@H]4CC[C@]23C)OC1=O`: the IC50 in the data set on ARPE-19 came to 92 nM; in data set [2] it was 27.5 nM; in the data set on A2780, 33 nM. Besides, the values for the selectivity ratio in data set [1] and in data set [3] were 3.4 and 2.8, respectively.

As for `CCCCCCCC[Si](C)(C)OCC1=C(C)C[C@H]([C@@H](C)[C@H]2CC[C@H]3[C@@H]4C[C@H]5O[C@]56[C@@H](O[Si](C)(C)CCCCCCCC)C=CC(=O)[C@]6(C)[C@H]4CC[C@]23C)OC1=O`, the IC50 was determined as 318 nM in the data set on ARPE-19, 24.9 nM in data set [2] and 1.5 nM with A2780. Further, the selectivity ratio is 12.8 in data set [1] and 212 in data set [3].

Consider `CC1=C(CO)C(=O)O[C@@H]([C@@H](C)[C@H]2CC[C@H]3[C@@H]4C[C@H]5O[C@]56[C@@H](O[Si](C)(C)C(C)C)C=CC(=O)[C@]6(C)[C@H]4CC[C@]23C)C1`, for which the IC50 in the data set with ARPE-19 amounted to 310 nM; in data set [2] it was 23 nM; with A2780, 34 nM. Moreover, the selectivity ratio in data set [1] was determined as 13.5; in data set [3], 9.1.

Regarding `CC1=C(CO)C(=O)O[C@@H]([C@@H](C)[C@H]2CC[C@H]3[C@@H]4C[C@H]5O[C@]56C(=O)C=CC(=O)[C@]6(C)[C@H]4CC[C@]23C)C1`, the IC50 with ARPE-19 is 32 nM; in data set [2] it was less than 1 nM; in the data set on A2780, 7.3 nM. The selectivity ratio is more than 32 in data set [1] and 4.3 in data set [3].

In the case of `CC[Si](CC)(CC)OCC1=C(C)C[C@H]([C@@H](C)[C@H]2CC[C@H]3[C@@H]4C[C@H]5O[C@]56C(=O)C=CC(=O)[C@]6(C)[C@H]4CC[C@]23C)OC1=O`, the figures for the IC50 (in the data set on ARPE-19; in data set [2]; in the data set on A2780) were 1870 nM, 20 nM and 35 nM, respectively. Further, the figures for the selectivity ratio in data set [1] and in data set [3] were 93.5 and 53.5, respectively.

As to `CCCCCCCC[Si](C)(C)OCC1=C(C)C[C@H]([C@@H](C)[C@H]2CC[C@H]3[C@@H]4C[C@H]5O[C@]56[C@@H](O)C=CC(=O)[C@]6(C)[C@H]4CC[C@]23C)OC1=O`, the IC50 with ARPE-19 turned out to be 32 nM; in data set [2], 33 nM; in the data set on A2780 it was 10 nM. The selectivity ratio in data set [1] was 1; in data set [3], 3.2.

For the compound `CC1=C(CO[Si](C)(C)C(C)C)C(=O)O[C@@H]([C@@H](C)[C@H]2CC[C@H]3[C@@H]4C[C@H]5O[C@]56[C@@H](O)[C@@H](n5ccnc5)CC(=O)[C@]6(C)[C@H]4CC[C@]23C)C1`, the IC50 with ARPE-19 was 52 nM; in data set [2], 19 nM; in the data set with A2780, 20 nM. Moreover, the selectivity ratio worked out at 2.7 in data set [1] and 2.6 in data set [3].

With `CCC[Si](CCC)(CCC)OCC1=C(C)C[C@H]([C@@H](C)[C@H]2CC[C@H]3[C@@H]4C[C@H]5O[C@]56C(=O)C=CC(=O)[C@]6(C)[C@H]4CC[C@]23C)OC1=O`, the figures for the IC50 (with ARPE-19; in data set [2]; with A2780) were 1740 nM, 21 nM and 69 nM, respectively. For the same compound, the selectivity ratio is 82.9 in data set [1] and 25.2 in data set [3].

In the case of `CCCC[Si](CCCC)(CCCC)OCC1=C(C)C[C@H]([C@@H](C)[C@H]2CC[C@H]3[C@@H]4C[C@H]5O[C@]56[C@@H](O)C=CC(=O)[C@]6(C)[C@H]4CC[C@]23C)OC1=O`, the results for the IC50 (with ARPE-19; in data set [2]; in the data set with A2780) were 260 nM, 22 nM and 27 nM, respectively. For the same compound, the selectivity ratio in data set [1] came out at 11.8; in data set [3], 9.6.

As for `CC1=C(CO[Si](C)(C)c2ccccc2)C(=O)O[C@@H]([C@@H](C)[C@H]2CC[C@H]3[C@@H]4C[C@H]5O[C@]56[C@@H](O[Si](C)(C)c5ccccc5)C=CC(=O)[C@]6(C)[C@H]4CC[C@]23C)C1`, the IC50 was found to be 309 nM in the data set on ARPE-19, 29 nM in data set [2] and 2.9 nM in the data set with A2780. The selectivity ratio amounted to 10.7 in data set [1] and 107 in data set [3].

Regarding `CC1=C(CO[Si](C)(C)c2ccccc2)C(=O)O[C@@H]([C@@H](C)[C@H]2CC[C@H]3[C@@H]4C[C@H]5O[C@]56C(=O)C=CC(=O)[C@]6(C)[C@H]4CC[C@]23C)C1`, the half-maximal inhibitory concentration (IC50) was 2300 nM in the data set with ARPE-19, more than 100 nM in data set [2] and 59 nM in the data set on A2780. Also, the selectivity ratio in data set [3] came out at 39.1.

Regarding `CC1=C(CO[Si](C)(c2ccccc2)c2ccccc2)C(=O)O[C@@H]([C@@H](C)[C@H]2CC[C@H]3[C@@H]4C[C@H]5O[C@]56C(=O)C=CC(=O)[C@]6(C)[C@H]4CC[C@]23C)C1`, the IC50 was 2050 nM in the data set on ARPE-19, more than 100 nM in data set [2] and 35 nM in the data set on A2780. Besides, the selectivity ratio in data set [3] came out at 58.6.

The IC50 is the concentration at which inhibition is half-maximal.
